Assay outcomes as filed in PubChem BioAssay.
Shown are actives, neighbours in structure and some others; about 29% of the full set was active somewhere.
CYP2C9 inhib – blockers of cytochrome P450 2C9 activity – biochemical, luminescence, ADME assay, primary screen; P11712; CYP2C9 Supersomes, luciferin-H conversion; inhibition, % at 5 µM; hit rate 20% among 96,000;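 active means blocking of liver enzyme CYP2C9 beyond about 50% at 5 µM, limit read from the data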
CYP2C19 act – human CYP2C19 activators, primary screen, biochemical, luminescence; recombinant CYP2C19, luciferin-H EGE luminescence; hits give high values; 0 = fully inhibited enzyme, 1 = untreated enzyme; activation factor at 5 µM; 96,000 tested, under 10 active;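 active means activation factor of at least 2 at 5 µM in the primary screen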
Target sequence (P33261 whole entry, looked up): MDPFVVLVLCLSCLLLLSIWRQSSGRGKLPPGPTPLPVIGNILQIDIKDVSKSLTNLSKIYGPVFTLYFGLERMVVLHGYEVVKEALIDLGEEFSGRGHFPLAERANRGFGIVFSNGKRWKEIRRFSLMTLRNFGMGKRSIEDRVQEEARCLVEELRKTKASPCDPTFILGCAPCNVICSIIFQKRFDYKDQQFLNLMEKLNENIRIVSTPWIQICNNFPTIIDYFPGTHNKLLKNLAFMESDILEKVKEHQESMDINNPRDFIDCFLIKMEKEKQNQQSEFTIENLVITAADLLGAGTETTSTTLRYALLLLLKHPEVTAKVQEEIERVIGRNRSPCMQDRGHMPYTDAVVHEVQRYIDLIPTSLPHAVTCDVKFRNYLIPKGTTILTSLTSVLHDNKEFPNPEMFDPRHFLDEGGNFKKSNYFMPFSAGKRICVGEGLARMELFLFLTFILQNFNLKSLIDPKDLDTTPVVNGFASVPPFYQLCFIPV
tolC growth inh – growth inhibitors of E. coli tolC mutant, primary screen, strain BW25113 ΔtolC::kan, 384-well; OD615; growth inhibition, % at 10 µM (by protocol); hit rate 2.2% among 65,000;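 active means growth inhibition at or above a cutoff equal to the mean over every tested compound plus 3 SD, cut at about 60% in these data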;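 further: growth measured after 20 h incubation at 37 °C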
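Signal: optical density read at 615 nm; Assay system: E. coli ΔtolC::kan strain BW25113; Times: 20 h incubation with compound, 37 °C; Dosing: 10 µM final, single dose.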
Ecoli WT expand – growth inhibitors of wild-type E. coli, primary screen, strain BW25113, expanded library, OD600; hit rate 0.15% among 98,000; growth inhibition, % at 100 µM; AID 710, 2007; OD600 absorbance;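 active means growth inhibition above about 50% at one test dose, limit read from the data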;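 further: growth measured after 20 h incubation at 37 °C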
CYP2C9 activ – human CYP2C9 activators, primary screen, biochemical, luminescence; Cytochrome P450 2C9 (Homo sapiens), P11712; recombinant CYP2C9, luciferin-H conversion; hits give high values; factor 1 = untreated enzyme, 0 = blocked; activation factor at 5 µM; hit rate 1.4% among 96,000; AID 1024, 2008;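 active means activation factor of 2 or more for CYP2C9 at a 5 µM dose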
CYP2C19 inhib – blockers of cytochrome P450 2C19 activity – biochemical, luminescence, ADME assay, primary screen | hit rate 21% among 96,000 | AID 778, 2007 | CYP2C19 Supersomes, luciferin-H EGE luminescence, 30 min | inhibition, % at 5 µM;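 active means CYP2C19 inhibition above a set limit at 5 µM in the primary screen, cut at about 50% in these data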
Numbers stand for hits; - = inactive; . = not tested or not shown.

SMILES | CYP2C9 inhib | CYP2C19 act | tolC growth inh | Ecoli WT expand | CYP2C9 activ | CYP2C19 inhib
O=C(CN(C1CCCCC1)S(=O)(=O)c1ccc(Cl)cc1)N1CCOCC1 | - | - | . | - | - | -
CCOc1cc(CNC(C)C)c(Cl)cc1OCC(=O)NCCc1ccccc1 | - | - | . | - | - | 77
Cn1c(C(=O)NCCN2CCc3ccccc3C2)cc2c(=O)n(C)c3ccccc3c21 | - | - | - | - | - | -
CCOC(=O)C1CCCN(C(=O)CNC(=O)Cn2ccc3ccccc3c2=O)C1 (stereo unspecified) | - | - | - | - | - | -
O=c1[nH]c(SCCOc2ccccc2)nc2ccccc12 | - | - | - | - | - | -
C=CCn1c(SCc2c(Cl)cccc2Cl)nnc1-c1cccnc1 | - | - | . | - | - | 54
CC(=O)N1CN(CCCn2ccnc2)Cc2c1sc1c2CCCC1 | 95.6 | - | - | - | - | 94.2
C=CCSC1=N/C(=C\c2ccc(C)o2)C(=O)S1 | - | - | - | - | - | 82
CC(C)(C)C1(C)OC(C(=O)NC2CCCCC2)C(C(=O)NC2CCCCC2)O1 (stereo unspecified) | - | - | . | - | - | -
Cc1cccc(C)c1NC(=O)C(c1ccccc1)N1CCC1=O (stereo unspecified) | - | - | . | - | - | -
COc1ccccc1N(CCC#N)C(=O)CSc1nc(-c2ccccc2)cn1N | - | - | - | - | - | 74.7
O=C1CSC(c2cccs2)N1c1ccccc1 (stereo unspecified) | - | - | - | - | - | 55
Cc1c(C(=O)NCC2COc3ccccc3O2)oc2ccc(S(=O)(=O)N(C)C3CCCCC3)cc12 (stereo unspecified) | 95 | - | . | - | - | -
C=CCCCCCCCCC(=O)NNC1=CC(=O)CC(C)(C)C1 | 51.0 | - | . | - | - | -
OCC12COC(c3ccccc3)N1C(c1ccccc1)OC2 (stereo unspecified) | - | - | - | - | - | 69.4
Cc1ccc(C)c(N2CCN(C(=O)CCCn3c(=S)[nH]c4cc5c(cc4c3=O)OCO5)CC2)c1 | 77 | - | - | - | - | 54
O=C(NCc1ccccn1)C1CCCN(S(=O)(=O)c2cccc3nsnc23)C1 (stereo unspecified) | - | - | - | - | - | -
Cc1ccc(S(=O)(=O)N2CCCC(NC(=O)N3CCN(c4ccccc4)CC3)C2)cc1 (stereo unspecified) | - | - | - | - | - | 74
CN(C(=O)CCN1C(=O)C(C)(C)Nc2ccccc21)c1ccccc1 | - | - | - | - | - | 76
CSc1nc(Oc2ccc3ccccc3c2)c2sccc2n1 | 87 | - | . | - | - | -
Cc1ccc(NC(=O)c2cc(S(=O)(=O)c3ccccc3)ccc2Cl)cc1 | 72.9 | - | . | - | - | -
Cc1ccc(NC(=O)CSc2nnc(-c3cccs3)n2Cc2ccco2)cc1 | - | - | . | - | - | -
Cc1ccc(NC(=O)c2c(Cl)n(C)c3ccccc23)cc1 | - | - | . | - | 2.1 | -
CCCCC(=O)NC(N1CCCCC1)C(Cl)(Cl)Cl (stereo unspecified) | - | - | . | - | - | 59
O=C(Nc1ccccc1-c1ccccc1)C1CCCN(c2ncccn2)C1 (stereo unspecified) | 51 | - | - | - | - | 73
SMILES | CYP2C9 inhib | CYP2C19 act | tolC growth inh | Ecoli WT expand | CYP2C9 activ | CYP2C19 inhib
COc1ccc(-c2nc(N)ncc2Oc2ccccc2Br)c(O)c1 | - | - | - | - | - | -
COc1ccc(C(=O)COC(=O)CN2CC(=O)Oc3ccccc32)cc1Br | - | - | - | - | - | -
CCCCC(CC)C(=O)Nc1ccccc1C#N (stereo unspecified) | - | - | - | - | - | 52.6
CCN(CC)CCNC(=O)Cn1c(-c2ccccn2)nc2ccccc21 | - | - | - | - | - | -
COC(=O)c1onc(-c2ccccc2)c1C(=O)OC | - | - | . | - | - | 72
CCCCNS(=O)(=O)c1ccc2nc(SCC(=O)N3CC(C)OC(C)C3)[nH]c2c1 (stereo unspecified) | 55 | - | . | - | - | -
CCOC(=O)CSc1nc(C)cc(C)c1C#N | - | - | . | - | - | -
Cc1ccc(C(=O)/C=C/c2ccc3c(c2)OCO3)o1 | - | - | . | - | - | 54
O=C(NCc1ccco1)c1nc2nc(-c3cccs3)cc(C(F)(F)F)n2n1 | - | - | - | - | - | -
Cc1ccc(NC(=O)CN(C)S(=O)(=O)c2cccc3nsnc23)cc1Cl | 84 | - | 74 | - | - | -
O=c1nc(N2CCCCC2)nc2n1CCO2 | - | - | - | - | - | -
Cc1cc(C)c2cc(CN(Cc3ccc4c(c3)OCO4)Cc3nnnn3Cc3ccco3)c(=O)[nH]c2c1 | 80 | - | - | - | - | 67
Cc1c(Cl)ccc2c1NC(=O)[C@]21[C@@H]2C(=O)N(Cc3ccccc3)C(=O)[C@@H]2[C@@H]2CCCN21 | 73.0 | - | - | - | - | 65.5
CCOc1ccc(Br)cc1/C=N/NC(=O)c1ccncc1 | 83 | - | . | - | - | 91
O=c1[nH]c2c(s1)C(c1ccccc1)C1C3CCC(C3)C1S2 (stereo unspecified) | - | - | - | - | - | -
CCOc1ccc(S(=O)(=O)NCCOC)cc1C | - | - | . | - | 3 | 89
CCOC(=O)c1ccc(NC(=O)c2cn(-c3ccccc3)nc2-c2ccncc2)cc1 | - | - | . | - | - | -
COc1ccc(OC(C)=O)c(C2c3cc(OC)c(OC)cc3CCN2C(C)=O)c1 (stereo unspecified) | - | - | - | - | - | -
O=S(=O)(c1ccc(F)cc1)N1CN(Cc2ccco2)c2nc3ccccc3nc21 | 59.9 | - | . | - | - | 82.2
CCOc1ccc2cc(C#N)c(SCC(=O)N3CCOCC3)nc2c1 | - | - | - | - | - | -
O=C(NCCc1ccncc1)C12CC3CC(CC(C3)C1)C2 | - | - | . | - | - | 94
Cn1c(N)c(C(=O)COC(=O)C2(c3ccc(F)cc3)CCCC2)c(=O)n(C)c1=O | - | - | - | - | - | -
Cc1cc(-c2ccccc2)nc(N(C)NC(=O)c2cccc(C(F)(F)F)c2)c1S(C)(=O)=O | - | - | . | - | - | -
COc1ccc(OC)c(-n2c(-c3cccc(O)c3)n[nH]c2=S)c1 | - | - | - | - | - | -
CC1(C)CC(=O)C2=C(C1)Oc1ncn(CCCn3ccnc3)c(=N)c1C2c1ccccc1 (stereo unspecified) | 90 | - | - | - | - | 79
CC12CCC(C(=O)Nc3ccccc3Br)(C/C1=N\O)C2(C)C (stereo unspecified) | - | - | . | - | - | -
Cn1c(SCC(=O)N2CCN(S(=O)(=O)c3ccccc3)CC2)nc2ccccc21 | - | - | . | - | - | -
